Measured values taken from ChEMBL document CHEMBL4706568, “Some thermodynamic effects of varying nonpolar surfaces in protein-ligand interactions” (Eur J Med Chem, 2020).
Square brackets hold non-standard residues; d marks the D form. Peptide text beside a SMILES is read from it. * marks the point of attachment. pY = N[C@@H](Cc1ccc(OP(=O)(O)O)cc1)C(=O)O; NHPhenethyl = c1ccc(CCN*)cc1; Ac6c = NC1(C(=O)O)CCCCC1; NHBn = c1ccc(CN*)cc1

Experiments:
[1] = target: Growth factor receptor-bound protein 2 (Homo sapiens) (UniProt P62993); assay: Binding affinity to Grb2-SH2 domain (53 to 163 residues) (unknown origin) expressed in Escherichia coli assessed as association constant by ITC analysis
Outline: (§1)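 Grb2 SH2 residues 53–163 expressed in E. coli SG13009 (IPTG induction), purified by phosphotyrosine affinity, Q-Sepharose and size exclusion to isolate monomer. Protein diluted to 65–85 μM, ligand ~1 mM, both in 50 mM HEPES, 150 mM NaCl, pH 7.50. VP-ITC at 25 °C, ~35 injections of 7–9 μL ligand, buffer heats subtracted, n normalized to 1.00; ≥3 runs averaged.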

[2] = target: Growth factor receptor-bound protein 2 (Homo sapiens) (UniProt P62993); assay: Binding affinity to Grb2-SH2 domain (53 to 163 residues) (unknown origin) expressed in Escherichia coli assessed as change in enthalpy by ITC analysis; outline: as §1
[3] = target: Growth factor receptor-bound protein 2 (Homo sapiens) (UniProt P62993); assay: Binding affinity to Grb2-SH2 domain (53 to 163 residues) (unknown origin) expressed in Escherichia coli assessed as change in entropy by ITC analysis; outline: as §1
[4] = target: Growth factor receptor-bound protein 2 (Homo sapiens) (UniProt P62993); assay: Binding affinity to Grb2-SH2 domain (53 to 163 residues) (unknown origin) expressed in Escherichia coli assessed as change in gibbs free energy by ITC analysis; outline: as §1

Ka [1] | deltaH [2] | -TdeltaS [3] | deltaG [4] | Compound
1.1 10^7/M | -6.7 kcal/mol | -2.8 kcal/mol | -9.5 kcal/mol | CC(=O)N[C@@H](Cc1ccc(OP(=O)(O)O)cc1)C(=O)NC1(C(=O)N[C@@H](CC(N)=O)C(=O)NCc2cn(C)c3ccccc23)CCCCC1
2.7 10^7/M | -9.1 kcal/mol | -1 kcal/mol | -10.1 kcal/mol | CC(=O)N[C@@H](Cc1ccc(OP(=O)(O)O)cc1)C(=O)NC1(C(=O)N[C@@H](CC(N)=O)C(=O)NCCCn2ccc3ccccc32)CCCCC1
1.6 10^7/M | -7.9 kcal/mol | -1.9 kcal/mol | -9.8 kcal/mol | CC(=O)N[C@@H](Cc1ccc(OP(=O)(O)O)cc1)C(=O)NC1(C(=O)N[C@@H](CC(N)=O)C(=O)NCCCC(C)C)CCCCC1
2.8 10^7/M | -7.9 kcal/mol | -2.3 kcal/mol | -10.2 kcal/mol | CC(=O)N[C@@H](Cc1ccc(OP(=O)(O)O)cc1)C(=O)NC1(C(=O)N[C@@H](CC(N)=O)C(=O)NCCCCCc2ccccc2)CCCCC1
3.5 10^7/M | -9.1 kcal/mol | -1.2 kcal/mol | -10.3 kcal/mol | CC(=O)N[C@@H](Cc1ccc(OP(=O)(O)O)cc1)C(=O)NC1(C(=O)N[C@@H](CC(N)=O)C(=O)NCCCc2c[nH]c3ccccc23)CCCCC1
4 10^7/M | -8.6 kcal/mol | -1.7 kcal/mol | -10.3 kcal/mol | CC(=O)N[C@@H](Cc1ccc(OP(=O)(O)O)cc1)C(=O)NC1(C(=O)N[C@@H](CC(N)=O)C(=O)NCCCc2ccc(C)cc2)CCCCC1
4.7 10^7/M | -9.1 kcal/mol | -1.4 kcal/mol | -10.5 kcal/mol | CC(=O)N[C@@H](Cc1ccc(OP(=O)(O)O)cc1)C(=O)NC1(C(=O)N[C@@H](CC(N)=O)C(=O)NCCCc2ccc(Cl)cc2)CCCCC1
5 10^7/M | -9.1 kcal/mol | -1.4 kcal/mol | -10.5 kcal/mol | COc1ccc(CCCNC(=O)[C@H](CC(N)=O)NC(=O)C2(NC(=O)[C@H](Cc3ccc(OP(=O)(O)O)cc3)NC(C)=O)CCCCC2)cc1
1.5 10^7/M | -7.7 kcal/mol | -2.1 kcal/mol | -9.8 kcal/mol | CC(=O)N[C@@H](Cc1ccc(OP(=O)(O)O)cc1)C(=O)NC1(C(=O)N[C@@H](CC(N)=O)C(=O)NCCc2ccccc2)CCCCC1 (Ac-[pY]-[Ac6c]-Asn-NHPhenethyl)

Further lines, the compound ahead of its results:

Compound | Ka [1] | deltaH [2] | -TdeltaS [3] | deltaG [4]
CC(=O)N[C@@H](Cc1ccc(OP(=O)(O)O)cc1)C(=O)NC1(C(=O)N[C@@H](CC(N)=O)C(=O)NCCCc2ccccc2)CCCCC1 | 2.6 10^7/M | -8.8 kcal/mol | -1.3 kcal/mol | -10.1 kcal/mol
CC(=O)N[C@@H](Cc1ccc(OP(=O)(O)O)cc1)C(=O)NC1(C(=O)N[C@@H](CC(N)=O)C(=O)NCc2ccccc2)CCCCC1 (Ac-[pY]-[Ac6c]-Asn-NHBn) | 1.2 10^7/M | -7.5 kcal/mol | -2.1 kcal/mol | -9.6 kcal/mol
CC(=O)N[C@@H](Cc1ccc(OP(=O)(O)O)cc1)C(=O)NC1(C(=O)N[C@@H](CC(N)=O)C(N)=O)CCCCC1 (Ac-[pY]-[Ac6c]-Asn-NH2) | 0.7 10^7/M | -8.5 kcal/mol | -0.8 kcal/mol | -9.3 kcal/mol
CC(=O)N[C@@H](Cc1ccc(OP(=O)(O)O)cc1)C(=O)NC1(C(=O)N[C@@H](CC(N)=O)C(=O)NCCCC2CCCCC2)CCCCC1 | 1.9 10^7/M | -8 kcal/mol | -1.9 kcal/mol | -9.9 kcal/mol
CC(=O)N[C@@H](Cc1ccc(OP(=O)(O)O)cc1)C(=O)NC1(C(=O)N[C@@H](CC(N)=O)C(=O)NCCCc2cccc3ccccc23)CCCCC1 | 6 10^7/M | -9.6 kcal/mol | -1 kcal/mol | -10.6 kcal/mol
CC(=O)N[C@@H](Cc1ccc(OP(=O)(O)O)cc1)C(=O)NC1(C(=O)N[C@@H](CC(N)=O)C(=O)NCCc2cn(C)c3ccccc23)CCCCC1 | 2.4 10^7/M | -8.1 kcal/mol | -2 kcal/mol | -10.1 kcal/mol
CC(=O)N[C@@H](Cc1ccc(OP(=O)(O)O)cc1)C(=O)NC1(C(=O)N[C@@H](CC(N)=O)C(=O)NCCCCc2ccccc2)CCCCC1 | 1.5 10^7/M | -7.7 kcal/mol | -2.1 kcal/mol | -9.8 kcal/mol
CC(=O)N[C@@H](Cc1ccc(OP(=O)(O)O)cc1)C(=O)NC1(C(=O)N[C@@H](CC(N)=O)C(=O)NCCCc2cn(C)c3ccccc23)CCCCC1 | 4.9 10^7/M | -10.2 kcal/mol | -0.2 kcal/mol | -10.4 kcal/mol
CC(=O)N[C@@H](Cc1ccc(OP(=O)(O)O)cc1)C(=O)NC1(C(=O)N[C@@H](CC(N)=O)C(=O)NCCCCC(C)C)CCCCC1 | 1.7 10^7/M | -7.8 kcal/mol | -2 kcal/mol | -9.8 kcal/mol
